DAGLB inh – DAGLB lipase inhibitors, primary screen, biochemical, fluorescence, HTS. 340,000 compounds, 0.059% hits. AID 504411, 2011. HEK293T DAGLB membrane lysate, EnzChek fluorogenic substrate. inhibition, % at 5.17 µM. Diacylglycerol lipase-beta (Homo sapiens), Q8NCG7; in the data active means inhibition above about 34%;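 further: 0% = enzyme with vehicle and 100% = wells lacking enzyme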
HTRA1 inh – HTRA1 serine protease inhibitors, primary screen, biochemical, fluorescence polarization, HTS. 340,000 compounds, 0.5% hits. inhibition, % at 5.96 µM. recombinant HTRA1, FP-rhodamine activity-based probe. Q92743; in the data active means inhibition above about 36%;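 further: 0% = enzyme with DMSO and 100% = wells lacking enzyme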
ABHD4 inh – ABHD4 inhibitors, primary screen, biochemical, fluorescence polarization, mouse; (Lyso)-N-acylphosphatidylethanolamine lipase (Mus musculus), Q8VD66; purified mABHD4, FP-Rh probe fluorescence polarization; inhibition, % at 8.92 µM; 370,000 compounds, 0.54% hits;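 active means inhibition exceeding the mean over every tested compound plus 3 SD, cut at about 30% in these data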;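 further: 0% = plate median of compound wells and 100% = S159A mutant with DMSO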
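Assay system: Wild-type mouse ABHD4 protein | Medium: HEPES pH 7.0 buffer, 150 mM NaCl, 0.01% Pluronic F-127 | Incubation: Enzyme–compound pre-incubation 45 min, then probe 60 min, both 25 °C | Technique: Fluorescence polarization with parallel and perpendicular emission, 525/598 nm | Evaluation: % inhibition of FP-Rh probe binding versus controls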
TCR CD3 inh – inhibitors of human TCR-CD3 interaction, primary screen, biochemical, fluorescence, TAMRA-labeled TCR probe; inhibition, % at 9.4 µM; 360,000 compounds, 0.37% hits; AID 651800, 2012;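 further: recombinant mutant TCR 2C K166C tagged with TAMRA read by polarization; 0% = receptor in buffer alone and 100% = receptor with positive control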
SIAE primary – human SIAE inhibitors, primary screen, biochemical, fluorescence polarization, FP-Rh probe, 1536-well HTS | SIAE FP-Rh probe binding | inhibition, % at 9.66 µM | 370,000 compounds, 0.69% hits | AID 1053197, 2014;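 active means inhibition above a cutoff: mean of compounds within the control limits plus 3 SD of those, cut at about 17% in these data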;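 further: 0% = plate median of compound wells and 100% = probe without SIAE protein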
Target sequence (Q9HAT2 whole entry, looked up): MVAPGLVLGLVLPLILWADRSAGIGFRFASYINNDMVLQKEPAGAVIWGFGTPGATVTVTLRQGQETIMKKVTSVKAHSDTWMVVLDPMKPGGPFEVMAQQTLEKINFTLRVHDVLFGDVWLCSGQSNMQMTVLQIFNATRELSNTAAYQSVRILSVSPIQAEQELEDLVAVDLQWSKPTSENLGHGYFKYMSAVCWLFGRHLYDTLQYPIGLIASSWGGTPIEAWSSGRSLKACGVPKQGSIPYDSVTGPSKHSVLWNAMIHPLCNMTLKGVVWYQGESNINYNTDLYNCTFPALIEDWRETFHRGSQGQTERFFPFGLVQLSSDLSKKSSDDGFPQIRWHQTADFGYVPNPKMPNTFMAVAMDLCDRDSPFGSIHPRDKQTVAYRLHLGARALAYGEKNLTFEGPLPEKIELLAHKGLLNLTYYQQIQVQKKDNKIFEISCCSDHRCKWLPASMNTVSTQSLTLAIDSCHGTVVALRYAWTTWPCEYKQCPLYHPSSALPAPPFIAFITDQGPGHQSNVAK
HTRA1 inh conf – HTRA1 protease inhibitors, retest, confirmation, biochemical, fluorescence polarization. recombinant HTRA1, FP-rhodamine activity-based probe. inhibition, % at 5.96 µM. 1,600 compounds, 66% hits. shares compounds with HTRA1 inh. AID 540248, 2011;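 active means mean inhibition over three repeats above a set limit taken from the earlier primary screen, cut at about 37% in these data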;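 further: 0% = HTRA1 with DMSO and 100% = wells lacking HTRA1; inhibitors block probe binding so polarization drops and inhibition rises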
BSA TAMRA ctr – compounds interfering with TAMRA-BSA probe, counter-screen for TCR-CD3 interaction inhibitor project, biochemical, fluorescence, TAMRA-labeled BSA; shares compounds with TCR CD3 inh; inhibition, % at 9.4 µM; 1,200 compounds, 10% hits; TAMRA-labeled BSA probe fluorescence counterscreen; in the data active means inhibition above about 23%;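 further: 0% = buffer low control and 100% = reference high control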
TCR-CD3 inh conf – TCR-CD3 interaction inhibitors, retest, confirmation, biochemical, fluorescence, TAMRA-labeled TCR probe | 1,200 compounds, 48% hits | TAMRA-labeled TCR probe fluorescence binding assay | shares compounds with TCR CD3 inh | inhibition, % at 9.4 µM
* marks the source's active call; other numbers are inactive results; nt = not tested or not shown. This is a sample that favours compounds with a hit; in the whole collection about 1.5% have one here. Unless noted, no stated cut-off is given here; in the data, active means inhibition above about 19%; inactive means the rest.

SMILES	DAGLB inh	HTRA1 inh	ABHD4 inh	TCR CD3 inh	SIAE primary	HTRA1 inh conf	others
C[C@@H]1ON(C)[C@H]2C[C@H]3c4[nH]c5c(-c6cccc(F)c6)cccc5c4CCN3C(=O)[C@@H]12	nt	nt	0	-3	5	nt
O=C(Nc1ccc(Br)cc1)OCCCN1CCC2(CCCCC2)C1=O	nt	nt	5	nt	1	nt
CC(C)[C@H](NC(=O)C1CC1)C(=O)N1CCC[C@H]1C(=O)NCCc1ccccc1Cl	nt	nt	6	2	3	nt
COc1cccc(C(=O)N[C@H](C(=O)N2CCC[C@H]2C(=O)NCCc2ccccc2Cl)C2CCCCC2)c1	nt	nt	-2	2	-5	nt
CN1CCCN(S(=O)(=O)c2ccc3c(c2)CCC(=O)N3)CC1	nt	nt	6	nt	3	nt
Cc1ccc(C(=O)N2CCC[C@@H]2C(=O)N2CCC[C@H]2C(=O)NCc2ccccc2)cc1C	nt	nt	5	6	-4	nt
COc1cccc(/C=N/NC(=O)N/N=C/c2cccc(OC)c2O)c1O	-2	60*	14	5	14	85*
Cc1nnc2nc(N)[nH]n2c1=O	nt	nt	-2	-9	-2	nt
CCOc1cccc(/C=N/NC(=S)Nc2ccccc2[N+](=O)[O-])c1O	24	54*	27	31*	7	51*	BSA TAMRA ctr=-4;TCR-CD3 inh conf=15
Oc1ccccc1N=Nc1ccccc1O	17	66*	20	19*	17	59*	BSA TAMRA ctr=-6;TCR-CD3 inh conf=5
Cc1ccc(Nc2c(-c3ccccn3)nc3ccc(C)cn23)cc1	3	55*	11	-4	8	58*
O=C(CCCCCN1C(=O)c2ccccc2C1=O)Nc1cccc(O)c1	1	3	0	6	3	nt
O=C(O)c1cc(N2N=C(C(F)(F)F)/C(=C/C=C/c3ccco3)C2=O)ccc1Cl	18	41*	58*	26*	5	14	BSA TAMRA ctr=13;TCR-CD3 inh conf=34*
CCOc1ccc(NC(=S)NNC(=S)Nc2cccc(C(F)(F)F)c2)cc1	9	18	-1	-6	2	nt
COC(=O)C1=C(C)NC(C)=C(C(=O)OC)C(N2C(=O)CCC2=O)C1 (configuration not stated)	nt	nt	2	1	-5	nt
Cc1ccc(CNc2ccc(O)cc2)cc1	5	60*	68*	27*	48*	27	BSA TAMRA ctr=-1;TCR-CD3 inh conf=2
Oc1c(CN2CCN(c3ccccc3)CC2)cc(Br)c2cccnc12	-8	56*	15	6	6	44*
Cc1c(N=C2C=C(Br)C(=O)C(Br)=C2)c(=O)n(-c2ccccc2)n1C	6	57*	69*	46*	13	24	BSA TAMRA ctr=-3;TCR-CD3 inh conf=3
O=[N+]([O-])c1ccccc1/C=C/C=Nn1c(-c2ccc(F)cc2)n[nH]c1=S	nt	nt	-25	nt	-5	nt
Cc1ccc(C(=O)NC2CCCCN(Cc3cccc(F)c3)C2=O)cc1 (configuration not stated)	nt	nt	-1	nt	0	nt
COc1ccc(CN(C)CC(=O)Nc2ccc(Cl)cc2C(F)(F)F)c(OC)c1	-19	-23	5	-4	-2	nt
C/C(=N/NC(=O)c1cc2ccccc2cc1O)C1C(=O)c2ccccc2C1=O	26	74*	49*	45*	21*	53*	BSA TAMRA ctr=1;TCR-CD3 inh conf=68*
N#CCSc1nc(Nc2ccc3c(c2)OCO3)c2ccccc2n1	-1	-13	nt	nt	nt	nt
COc1ccc(NC(=O)CN(c2cc(C)cc(C)c2)S(=O)(=O)c2c(C)n[nH]c2C)cc1	3	-15	-5	1	-3	nt
CC1(C)CCN2CCC(C)(C)c3c(O)ccc1c32	-17	66*	21	11	-17	27
SMILES	DAGLB inh	HTRA1 inh	ABHD4 inh	TCR CD3 inh	SIAE primary	HTRA1 inh conf	others
O=c1cc(-c2ccc(O)c(O)c2)oc2cc(O)cc(O)c12	5	50*	26	25*	3	67*	BSA TAMRA ctr=-17;TCR-CD3 inh conf=21*
O=C(C=C(O)c1ccc(Cl)cc1)C(=O)NNC(=O)C(O)(c1ccccc1)c1ccccc1	19	41*	-8	7	-12	36*
Cc1cc(/C=N/n2c(COc3ccccc3)nc3ccccc3c2=O)c(O)c([N+](=O)[O-])c1	18	41*	16	39*	24*	54*	BSA TAMRA ctr=35*;TCR-CD3 inh conf=56*
O=C(NCc1cccs1)C1CCCN(S(=O)(=O)c2cccc3ccccc23)C1 (configuration not stated)	nt	nt	-10	nt	2	nt
C=CC[C@]12C[C@@]3(O[C@H](c4ccccn4)N=C3C[C@H](c3ccc(OC)cc3)[C@H]1C)N(C1CCN(Cc3ccccc3)CC1)C2=O	nt	nt	-1	0	-1	nt
CCC1=NN(C(=O)c2ccccc2O)C(O)(c2ccccc2)C1 (configuration not stated)	0	54*	13	40*	16	65*	BSA TAMRA ctr=-8;TCR-CD3 inh conf=30*
COc1ccccc1C(=O)N1CCN(C(=O)[C@@H](Cc2ccccc2)NC(=O)[C@H]2O[C@@H](n3ccc(N)nc3=O)[C@H](O)[C@@H]2O)CC1	nt	nt	-5	3	-1	nt
O=C1CC(=Nc2ccc([N+](=O)[O-])cc2)NN1c1c(Cl)cc(Cl)cc1Cl	14	49*	65*	-4	10	35
Cc1cccc(OCC(=O)NC(=S)N2CCCc3ccccc32)c1	-2	48*	21	12	6	7
FC(F)(F)c1cnc(NNC(=S)Nc2ccccc2)c(Cl)c1	-1	47*	11	-3	7	30
O=C(O)CC(CCc1ccccc1)OC1OC(CO)C(O)C(O)C1O (configuration not stated)	-1	41*	0	32*	-17	41*	BSA TAMRA ctr=-11;TCR-CD3 inh conf=30*
CCOC(=O)N[C@@H](Cc1cccnc1)C(=O)N1CCC[C@H]1C(=O)NCCc1ccccc1Cl	nt	nt	2	3	1	nt
Cc1ccn2cc(-c3ccc(O)c(O)c3)nc2c1	4	44*	26	34*	6	65*	BSA TAMRA ctr=-9;TCR-CD3 inh conf=26*
COC(=O)CCN1CCSCCS1(=O)=O	nt	nt	0	-6	-7	nt
COc1cccc2c1C(=O)c1c(O)c3c(c(O)c1C2=O)C[C@@](O)(C(=O)CO)C[C@@H]3O[C@H]1C[C@H](N)[C@H](O)[C@H](C)O1	-7	63*	52*	137*	39*	67*	BSA TAMRA ctr=157*;TCR-CD3 inh conf=127*
Cc1ccn2c(Nc3ccc4c(c3)OCO4)c(-c3ccccn3)nc2c1	3	64*	22	7	25*	75*
O=C(N[C@H](C(=O)N1CCC[C@H]1C(=O)NC1CCCC1)C1CCCCC1)c1ccccc1	nt	nt	2	7	-4	nt
CN(Cc1ccccc1)C(=O)OCc1cn(Cc2cccc(C(F)(F)F)c2)nn1	nt	nt	-5	nt	-2	nt

High-throughput results deposited in PubChem BioAssay by The Scripps Research Institute Molecular Screening Center.
